Data: ChEMBL document CHEMBL3627613, “4-Aminoquinoline derivatives as novel Mycobacterium tuberculosis GyrB inhibitors: Structural optimization, synthesis and biological evaluation” (Eur J Med Chem, 2015)
Converted amounts (≈) assume the structure as drawn. The source made the active and inactive calls. The rule behind the calls is not given here.

Experiments:
[1] = target: DNA gyrase subunit A/DNA gyrase subunit B (Mycobacterium tuberculosis (strain ATCC 25618 / H37Rv), UniProt P9WG45+P9WG47); assay: Inhibition of DNA gyrase GyrA/GyrB in Mycobacterium tuberculosis incubated for 30 mins assessed as reduction in supercoiling of relaxed relaxed pBR322 DNA by ethidium bromide staining based agarose gel electrophoresis method
DNA gyrase subunit A/DNA gyrase subunit B, sequence (P9WG45 whole entry): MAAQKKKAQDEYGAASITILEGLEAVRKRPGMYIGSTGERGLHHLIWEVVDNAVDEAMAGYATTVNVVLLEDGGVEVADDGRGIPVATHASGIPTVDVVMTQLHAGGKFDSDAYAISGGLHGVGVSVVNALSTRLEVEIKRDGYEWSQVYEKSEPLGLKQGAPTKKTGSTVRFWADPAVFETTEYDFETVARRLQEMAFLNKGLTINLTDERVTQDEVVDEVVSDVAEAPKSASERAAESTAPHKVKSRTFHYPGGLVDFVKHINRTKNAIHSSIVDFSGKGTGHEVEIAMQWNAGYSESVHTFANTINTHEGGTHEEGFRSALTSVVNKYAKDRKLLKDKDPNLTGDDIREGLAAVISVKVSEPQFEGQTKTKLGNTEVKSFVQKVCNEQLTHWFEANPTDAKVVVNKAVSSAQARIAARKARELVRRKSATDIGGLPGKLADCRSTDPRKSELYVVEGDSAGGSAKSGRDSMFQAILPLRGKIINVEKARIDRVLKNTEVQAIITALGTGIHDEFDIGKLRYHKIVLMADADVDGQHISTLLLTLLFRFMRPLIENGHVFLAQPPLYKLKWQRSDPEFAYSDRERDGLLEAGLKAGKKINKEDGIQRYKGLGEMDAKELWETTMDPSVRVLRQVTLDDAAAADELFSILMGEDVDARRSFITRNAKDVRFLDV
DNA gyrase subunit A/DNA gyrase subunit B, sequence (P9WG47 whole entry): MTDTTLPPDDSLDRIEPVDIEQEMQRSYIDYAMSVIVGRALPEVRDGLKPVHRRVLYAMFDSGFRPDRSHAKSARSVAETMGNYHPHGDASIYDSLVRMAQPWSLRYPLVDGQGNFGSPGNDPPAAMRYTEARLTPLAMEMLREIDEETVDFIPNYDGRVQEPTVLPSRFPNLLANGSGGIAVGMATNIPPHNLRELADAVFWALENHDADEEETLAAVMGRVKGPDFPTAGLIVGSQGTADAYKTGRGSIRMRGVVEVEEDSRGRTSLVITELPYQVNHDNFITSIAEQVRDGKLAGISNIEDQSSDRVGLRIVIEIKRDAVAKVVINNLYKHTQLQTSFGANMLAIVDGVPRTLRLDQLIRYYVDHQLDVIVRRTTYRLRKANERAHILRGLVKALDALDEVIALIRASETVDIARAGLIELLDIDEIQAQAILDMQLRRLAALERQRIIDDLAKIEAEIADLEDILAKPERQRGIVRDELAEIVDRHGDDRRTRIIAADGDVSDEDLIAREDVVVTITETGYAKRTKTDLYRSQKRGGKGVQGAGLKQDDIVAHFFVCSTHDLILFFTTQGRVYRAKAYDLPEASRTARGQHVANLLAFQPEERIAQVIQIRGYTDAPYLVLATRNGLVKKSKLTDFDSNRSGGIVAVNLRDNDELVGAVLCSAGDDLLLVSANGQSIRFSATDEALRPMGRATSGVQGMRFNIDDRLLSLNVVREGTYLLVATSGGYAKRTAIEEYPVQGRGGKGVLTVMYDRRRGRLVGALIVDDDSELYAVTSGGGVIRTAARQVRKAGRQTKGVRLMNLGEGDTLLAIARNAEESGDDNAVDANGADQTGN

DNA gyrase subunit B = DNA gyrase subunit B (Mycobacterium smegmatis, UniProt P0C559); assay: Inhibition of Mycobacterium smegmatis DNA gyrase B expressed in Escherichia coli BL21 (DE3) pLysS cells assessed as reduction in ATPase activity incubated for 100 mins by inorganic phosphate detection assay; design: species or system Mycolicibacterium smegmatis
DNA gyrase subunit B, sequence (P0C559 whole entry): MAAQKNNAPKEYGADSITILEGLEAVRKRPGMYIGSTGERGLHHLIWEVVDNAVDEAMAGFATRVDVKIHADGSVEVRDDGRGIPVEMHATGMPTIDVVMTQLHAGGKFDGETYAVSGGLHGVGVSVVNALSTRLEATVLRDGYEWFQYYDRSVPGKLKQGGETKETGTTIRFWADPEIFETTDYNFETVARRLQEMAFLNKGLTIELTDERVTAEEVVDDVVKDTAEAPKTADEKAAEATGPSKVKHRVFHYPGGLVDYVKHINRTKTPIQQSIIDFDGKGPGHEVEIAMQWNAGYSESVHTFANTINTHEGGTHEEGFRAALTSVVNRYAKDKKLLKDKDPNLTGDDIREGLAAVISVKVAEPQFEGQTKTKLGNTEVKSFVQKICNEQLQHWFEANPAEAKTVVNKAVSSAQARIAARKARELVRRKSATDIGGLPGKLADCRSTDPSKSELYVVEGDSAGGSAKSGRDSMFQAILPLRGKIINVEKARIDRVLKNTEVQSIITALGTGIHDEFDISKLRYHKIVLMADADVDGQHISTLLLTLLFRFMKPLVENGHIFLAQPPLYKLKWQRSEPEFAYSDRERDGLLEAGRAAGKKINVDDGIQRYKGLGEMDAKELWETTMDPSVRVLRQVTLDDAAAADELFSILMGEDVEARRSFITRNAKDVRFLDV

[2] = system: Mycobacterium tuberculosis; assay: Antimycobacterial activity against Mycobacterium tuberculosis H37Rv assessed as growth inhibition incubated for 7 days by microplate alamar blue assay; type: functional; conditions: 168 h
Outline: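 M. tuberculosis H37Rv inoculum from fresh LJ medium, resuspended in 7H9 broth (0.1% casitone, 0.5% glycerol, OADC), set to McFarland No. 1 and diluted 1:20. Two-fold serial compound dilutions in 7H9-S, with growth and sterile controls. Incubated 7 days at 37 °C, then alamar blue overnight. MIC is the lowest concentration preventing the blue-to-pink colour change.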

[3] = Cytotoxicity against mouse RAW264.7 cells assessed as inhibition of cell viability at 50 uM incubated for 48 hrs at 37 degC by MTT assay relative to control; type: cell-based; conditions: read-out: INH
Outline: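 RAW 264.7 mouse macrophages, 5×10^5 cells per well, exposed to compound for 48 h at 37 °C under 5% CO2. MTT added 4 h before the end. Formazan dissolved in DMSO and absorbance read at 560 nm against blank. Triplicates, run twice.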

[4] = target: DNA gyrase subunit B (Staphylococcus aureus) (UniProt P0A0K8); assay: Inhibition of Staphylococcus aureus DNA gyrase B assessed as reduction in ATPase activity at 100 uM incubated for 100 mins by inorganic phosphate detection assay
DNA gyrase subunit B (Staphylococcus aureus), sequence (P0A0K8 2-644 limits assumed): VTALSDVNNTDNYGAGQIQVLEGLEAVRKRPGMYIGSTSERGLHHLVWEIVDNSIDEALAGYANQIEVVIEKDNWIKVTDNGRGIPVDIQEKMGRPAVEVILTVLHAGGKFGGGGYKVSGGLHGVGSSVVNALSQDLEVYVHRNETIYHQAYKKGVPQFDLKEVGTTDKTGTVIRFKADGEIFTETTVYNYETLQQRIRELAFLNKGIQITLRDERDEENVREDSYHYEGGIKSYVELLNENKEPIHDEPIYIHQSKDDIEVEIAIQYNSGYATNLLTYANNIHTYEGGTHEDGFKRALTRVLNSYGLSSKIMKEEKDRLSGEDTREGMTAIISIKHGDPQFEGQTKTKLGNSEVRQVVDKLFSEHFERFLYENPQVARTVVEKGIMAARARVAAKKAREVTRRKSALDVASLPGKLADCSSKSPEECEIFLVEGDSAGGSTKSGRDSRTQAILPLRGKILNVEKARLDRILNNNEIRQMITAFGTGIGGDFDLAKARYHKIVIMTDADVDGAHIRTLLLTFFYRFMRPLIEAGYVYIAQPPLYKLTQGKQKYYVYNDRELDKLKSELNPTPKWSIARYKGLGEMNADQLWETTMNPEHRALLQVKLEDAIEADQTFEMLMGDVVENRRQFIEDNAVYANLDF

[5] = target: DNA gyrase subunit B (Mycobacterium smegmatis) (UniProt P0C559); assay: Binding affinity to Mycobacterium smegmatis DNA gyrase B assessed as changing in melting temperature of the protein-ligand complex by differential scanning fluorometry; conditions: Mycolicibacterium smegmatis
DNA gyrase subunit B (Mycobacterium smegmatis), sequence (P0C559 2-675 limits assumed): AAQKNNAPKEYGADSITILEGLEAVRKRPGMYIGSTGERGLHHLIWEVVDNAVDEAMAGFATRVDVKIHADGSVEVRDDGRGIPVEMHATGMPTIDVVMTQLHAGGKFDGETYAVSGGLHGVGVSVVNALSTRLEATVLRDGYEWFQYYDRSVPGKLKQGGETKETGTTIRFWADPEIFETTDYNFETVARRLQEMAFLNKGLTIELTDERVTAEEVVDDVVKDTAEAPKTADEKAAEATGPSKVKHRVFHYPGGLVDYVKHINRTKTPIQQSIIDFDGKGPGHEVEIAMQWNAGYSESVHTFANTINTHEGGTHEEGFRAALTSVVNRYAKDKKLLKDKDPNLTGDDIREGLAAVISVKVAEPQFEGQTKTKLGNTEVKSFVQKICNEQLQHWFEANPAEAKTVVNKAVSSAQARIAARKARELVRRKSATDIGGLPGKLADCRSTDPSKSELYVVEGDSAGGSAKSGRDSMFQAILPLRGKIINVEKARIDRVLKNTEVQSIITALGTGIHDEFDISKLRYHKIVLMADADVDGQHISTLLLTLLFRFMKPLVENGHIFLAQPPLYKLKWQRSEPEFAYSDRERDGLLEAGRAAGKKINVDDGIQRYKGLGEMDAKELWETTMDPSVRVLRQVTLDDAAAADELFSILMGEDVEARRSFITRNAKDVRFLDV
Outline: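 His-tagged M. smegmatis GyrB expressed in E. coli BL21(DE3)pLysS and Ni-NTA purified, used at 2 mg/mL. Native protein and protein-ligand complex heated from 25 to 95 °C in 0.1 °C steps with 50X SYPRO orange. Read-out is the Tm shift of the complex relative to native protein.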

[6] = target: DNA gyrase subunit B (Escherichia coli) (UniProt P0AES6); assay: Inhibition of Escherichia coli Inspiralis DNA gyrase B assessed as reduction in ATPase activity at 100 uM incubated for 100 mins by inorganic phosphate detection assay

SMILES | IC50 [1] [µM] | IC50 (DNA gyrase subunit B) [µM] | MIC [2] [µM] | cytotoxicity at 48 h, 50 µM [3] [%] | inhibition [4] | ΔTm [5] [°C] | inhibition [6]
CCN1CCN(CCCOc2ccc(Nc3c(C(=O)O)cnc4ccc(C(F)(F)F)cc34)cc2)CC1 | 3.54 | 7.91 | 19.8 (≈ 9.93 µg/mL) | 13.4 | – | – | –
CCN1CCN(CCCOc2ccc(Nc3c(C(=O)O)cnc4ccccc34)cc2)CC1 | 10.2 | 21.7 | 27.2 (≈ 11.8 µg/mL) | 13.4 | – | – | –
O=C(O)c1cnc2ccc(F)cc2c1Nc1ccc(NCCCN2CCOCC2)cc1 | 4.44 | 15 | 29.5 (≈ 12.5 µg/mL) | 13.1 | – | – | –
O=C(O)c1cnc2ccc(F)cc2c1Nc1ccc(OCCCN2CCOCC2)cc1 | 16.9 | 31.3 | 14.7 (≈ 6.25 µg/mL) | 10.8 | – | – | –
NNC(=O)c1cnc2ccc(C(F)(F)F)cc2c1Nc1ccc(NCCCN2CCOCC2)cc1 | 19.9 | 47.2 | 25.6 (≈ 12.5 µg/mL) | 7.94 | – | – | –
CCN1CCN(CCCNc2ccc(Nc3c(C(=O)NN)cnc4ccccc34)cc2)CC1 | 9.42 | 10.8 | 13.5 (≈ 6.04 µg/mL) | 3.36 | – | – | –
CCOC(=O)c1cnc2ccc(F)cc2c1Nc1ccc(OCCCN2CCOCC2)cc1 | 7.63 | 16.9 | 21.7 (≈ 9.85 µg/mL) | 44.1 | – | – | –
O=C(O)c1cnc2ccc(C(F)(F)F)cc2c1Nc1ccc(OCCCN2CCOCC2)cc1 | 14.3 | 27.8 | 13.2 (≈ 6.25 µg/mL) | 22.6 | – | – | –
CCN1CCN(CCCNc2ccc(Nc3c(C(=O)NN)cnc4ccc(OC)cc34)cc2)CC1 | 2.55 | 3.26 | 13.1 (≈ 6.25 µg/mL) | 2.56 | – | – | –
CCN1CCN(CCCNc2ccc(Nc3c(C(=O)O)cnc4ccc(OC)cc34)cc2)CC1 | 0.93 | 1.32 | 3.48 (≈ 1.61 µg/mL) | 20.1 | – | – | –
O=C(O)c1cnc2ccc(C(F)(F)F)cc2c1Nc1ccc(NCCCN2CCOCC2)cc1 | 3.77 | 7.89 | 6.59 (≈ 3.13 µg/mL) | 19.1 | – | – | –
CCOC(=O)c1cnc2ccc(OC)cc2c1Nc1ccc(OCCCN2CCOCC2)cc1 | 13.3 | 14.9 | 13.3 (≈ 6.22 µg/mL) | 21.2 | – | – | –
CCN1CCN(CCCOc2ccc(Nc3c(C(=O)O)cnc4ccc(OC)cc34)cc2)CC1 | 0.63 | 0.86 | 3.3 (≈ 1.53 µg/mL) | 0.66 | inactive | 3.3 | inactive
CCOC(=O)c1cnc2ccc(C(F)(F)F)cc2c1Nc1ccc(OCCCN2CCN(CC)CC2)cc1 | 0.69 | 0.97 | 2.94 (≈ 1.56 µg/mL) | 27.3 | – | – | –
CCOC(=O)c1cnc2ccccc2c1Nc1ccc(OCCCN2CCOCC2)cc1 | 7.53 | 22.8 | 28.7 (≈ 12.5 µg/mL) | 17.7 | – | – | –
COc1ccc2ncc(C(=O)O)c(Nc3ccc(OCCCN4CCOCC4)cc3)c2c1 | 12.9 | 20.6 | 57.1 (≈ 25 µg/mL) | 11.4 | – | – | –

SMILES | IC50 [1] [µM] | IC50 (DNA gyrase subunit B) [µM] | MIC [2] [µM] | cytotoxicity at 48 h, 50 µM [3] [%] | inhibition [4] | ΔTm [5] [°C] | inhibition [6]
CCOC(=O)c1cnc2ccc(OC)cc2c1Nc1ccc(OCCCN2CCN(CC)CC2)cc1 | 6.85 | 15.9 | 11.6 (≈ 5.7 µg/mL) | 21.6 | – | – | –
NNC(=O)c1cnc2ccccc2c1Nc1ccc(OCCCN2CCOCC2)cc1 | 0.72 | 0.97 | 2.4 (≈ 1.01 µg/mL) | 44.6 | – | – | –
CCOC(=O)c1cnc2ccc(F)cc2c1Nc1ccc(OCCCN2CCN(CC)CC2)cc1 | 11.8 | 23.6 | 3.25 (≈ 1.56 µg/mL) | 21.6 | – | – | –
NNC(=O)c1cnc2ccc(C(F)(F)F)cc2c1Nc1ccc(OCCCN2CCOCC2)cc1 | 19.9 | 38.7 | 36.4 (≈ 17.8 µg/mL) | 0.07 | – | – | –
CCOC(=O)c1cnc2ccccc2c1Nc1ccc(NCCCN2CCN(CC)CC2)cc1 | 3.25 | 11.7 | 6.77 (≈ 3.13 µg/mL) | 20.4 | – | – | –
CCN1CCN(CCCNc2ccc(Nc3c(C(=O)NN)cnc4ccc(C(F)(F)F)cc34)cc2)CC1 | 11 | 26.3 | 30 (≈ 15.5 µg/mL) | 1.59 | – | – | –
NNC(=O)c1cnc2ccccc2c1Nc1ccc(NCCCN2CCOCC2)cc1 | 22.9 | > 50 | 44.9 (≈ 18.9 µg/mL) | 6.48 | – | – | –
CCN1CCN(CCCOc2ccc(Nc3c(C(=O)NN)cnc4ccc(OC)cc34)cc2)CC1 | 5.89 | 12.6 | 11.6 (≈ 5.57 µg/mL) | 2.72 | – | – | –
CCN1CCN(CCCNc2ccc(Nc3c(C(=O)NN)cnc4ccc(F)cc34)cc2)CC1 | 0.82 | 1.15 | 3.3 (≈ 1.54 µg/mL) | 6.11 | – | – | –
CCOC(=O)c1cnc2ccc(F)cc2c1Nc1ccc(NCCCN2CCOCC2)cc1 | 4.61 | 11.3 | 13.4 (≈ 6.09 µg/mL) | 19.6 | – | – | –
CCOC(=O)c1cnc2ccc(OC)cc2c1Nc1ccc(NCCCN2CCN(CC)CC2)cc1 | 8.52 | 9.55 | 25.4 (≈ 12.5 µg/mL) | 21.4 | – | – | –
CCOC(=O)c1cnc2ccc(C(F)(F)F)cc2c1Nc1ccc(NCCCN2CCOCC2)cc1 | 3.12 | 6.62 | 49.8 (≈ 25 µg/mL) | 20.2 | – | – | –
CCN1CCN(CCCOc2ccc(Nc3c(C(=O)NN)cnc4ccc(C(F)(F)F)cc34)cc2)CC1 | 9.33 | 11.9 | 11.5 (≈ 5.95 µg/mL) | 20.1 | – | – | –
O=C(O)c1cnc2ccccc2c1Nc1ccc(NCCCN2CCOCC2)cc1 | 5.56 | 11.3 | 7.69 (≈ 3.13 µg/mL) | 0.55 | – | – | –
COc1ccc2ncc(C(=O)NN)c(Nc3ccc(OCCCN4CCOCC4)cc3)c2c1 | 10.4 | 10.6 | 55.4 (≈ 25 µg/mL) | 6.26 | – | – | –
CCN1CCN(CCCOc2ccc(Nc3c(C(=O)NN)cnc4ccccc34)cc2)CC1 | 16.7 | 28.4 | 13.9 (≈ 6.25 µg/mL) | 18.2 | – | – | –
